Legend:
[1] = molecular target: Adenosine receptor A2a (Homo sapiens) (UniProt P29274); assay: Displacement of [3H]ZM2421385 from adenosine A2A receptor expressed in human HeLa cell membranes at 1 uM incubated for 30 mins by scintillation counting method; conditions: Cell membrane
[2] = molecular target: T1, Adenosine receptor A1 (Homo sapiens) (UniProt P30542); assay: Displacement of [3H]DPCPX from human adenosine A1 receptor expressed in CHO cell membranes at 1 uM incubated for 60 mins by scintillation counting method; conditions: Cell membrane
T1 sequence (whole entry): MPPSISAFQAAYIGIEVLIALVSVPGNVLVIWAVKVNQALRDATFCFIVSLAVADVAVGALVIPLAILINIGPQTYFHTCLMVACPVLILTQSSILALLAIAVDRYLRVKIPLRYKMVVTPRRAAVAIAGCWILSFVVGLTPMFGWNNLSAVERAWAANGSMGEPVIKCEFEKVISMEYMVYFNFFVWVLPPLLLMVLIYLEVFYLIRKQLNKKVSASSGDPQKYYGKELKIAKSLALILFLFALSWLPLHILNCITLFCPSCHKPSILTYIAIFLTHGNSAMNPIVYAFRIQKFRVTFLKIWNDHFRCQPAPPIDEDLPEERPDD

Adenosine receptor A2b = molecular target: T2, Adenosine receptor A2b (Homo sapiens, UniProt P29275); assay: Displacement of [3H]DPCPX from human adenosine A2B receptor expressed in HEK293 cell membranes incubated for 30 mins by scintillation counting method; design: species or system Cell membrane
T2 sequence (P29275 whole entry): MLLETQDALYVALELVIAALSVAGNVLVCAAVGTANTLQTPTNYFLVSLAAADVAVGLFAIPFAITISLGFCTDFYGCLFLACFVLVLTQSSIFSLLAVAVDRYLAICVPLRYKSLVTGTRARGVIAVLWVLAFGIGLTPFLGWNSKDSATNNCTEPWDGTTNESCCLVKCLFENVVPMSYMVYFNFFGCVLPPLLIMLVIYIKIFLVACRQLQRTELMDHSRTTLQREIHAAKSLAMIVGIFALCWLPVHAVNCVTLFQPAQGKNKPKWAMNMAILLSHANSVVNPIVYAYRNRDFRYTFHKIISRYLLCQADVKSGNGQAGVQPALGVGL

[3] = molecular target: T3, Adenosine receptor A3 (Homo sapiens) (UniProt P0DMS8); assay: Displacement of [3H]NECA from adenosine A3 receptor expressed in human HeLa cell membranes at 1 uM incubated for 180 mins by scintillation counting method; conditions: Cell membrane
T3 sequence (whole entry): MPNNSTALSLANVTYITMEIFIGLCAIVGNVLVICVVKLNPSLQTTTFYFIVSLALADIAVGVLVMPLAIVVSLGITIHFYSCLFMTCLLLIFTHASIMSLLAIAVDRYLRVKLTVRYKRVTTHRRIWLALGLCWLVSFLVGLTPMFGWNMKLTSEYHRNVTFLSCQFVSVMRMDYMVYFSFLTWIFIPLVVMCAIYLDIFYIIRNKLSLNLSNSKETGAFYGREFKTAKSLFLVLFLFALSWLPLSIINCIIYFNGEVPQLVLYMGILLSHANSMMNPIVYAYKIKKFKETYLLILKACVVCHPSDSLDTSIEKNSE
How it was run: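 hA3AR in HeLa membranes (3 pmol/mg protein) with 10 nM [3H]NECA (KD 8.7 nM); nonspecific binding with 100 μM R-PIA; incubated 180 min at 25 °C, washed, filtered, radioactivity counted.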

[4] = molecular target: T4, Adenosine receptor A2b (Homo sapiens) (UniProt P29275); assay: Displacement of [3H]DPCPX from human adenosine A2B receptor expressed in HEK293 cell membranes at 1 uM incubated for 30 mins by scintillation counting method; conditions: Cell membrane
T4 sequence (whole entry): T2 sequence (P29275 whole entry)

Sequence of Adenosine receptor A2a (Homo sapiens) (P29274 whole entry): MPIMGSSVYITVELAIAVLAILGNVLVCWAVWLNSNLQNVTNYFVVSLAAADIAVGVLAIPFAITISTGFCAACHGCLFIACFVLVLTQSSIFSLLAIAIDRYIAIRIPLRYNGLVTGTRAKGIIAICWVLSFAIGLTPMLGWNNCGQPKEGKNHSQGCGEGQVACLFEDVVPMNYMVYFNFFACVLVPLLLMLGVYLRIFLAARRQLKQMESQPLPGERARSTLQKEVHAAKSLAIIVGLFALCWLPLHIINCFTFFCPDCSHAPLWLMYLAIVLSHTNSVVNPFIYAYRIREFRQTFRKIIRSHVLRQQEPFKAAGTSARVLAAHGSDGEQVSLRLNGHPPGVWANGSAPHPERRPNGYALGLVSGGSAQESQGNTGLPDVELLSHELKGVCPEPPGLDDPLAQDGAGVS

CCOC(=O)C1=C(C)NC(=O)N[C@@H]1c1ccsc1
inhibition [1]: 9% | inhibition [2]: 10% | Ki (Adenosine receptor A2b): 11.1 nM | inhibition [3]: 6%

CC1=C(C(=O)OC(C)C)[C@@H](c2ccco2)NC(=S)N1
inhibition [1]: 13% | inhibition [2]: 8% | Ki (Adenosine receptor A2b): 6.3 nM | inhibition [3]: 1%

CCOC(=O)C1=C(C)N=C(S)NC1c1cccs1 (racemic)
Ki (Adenosine receptor A2b): 3250 nM

COC(=O)C1=C(C)N=C(S)NC1c1ccco1 (racemic)
inhibition [1]: 20% | inhibition [2]: 11% | Ki (Adenosine receptor A2b): 984 nM | inhibition [3]: 1%

CC1=C(C(=O)OCc2ccccc2)C(c2ccsc2)NC(=O)N1C (racemic)
inhibition [1]: 30% | inhibition [2]: 46% | Ki (Adenosine receptor A2b): 4520 nM | inhibition [3]: 14%

CC1=C(C(=O)OCC(C)C)C(c2ccsc2)NC(=O)N1 (racemic)
inhibition [1]: 37% | inhibition [2]: 56% | Ki (Adenosine receptor A2b): 1190 nM | inhibition [3]: 21%

CC1=C(C(=O)OCc2ccccc2)C(c2cccs2)NC(=O)N1 (racemic)
inhibition [1]: 30% | inhibition [2]: 45% | Ki (Adenosine receptor A2b): 1920 nM | inhibition [3]: 8%

CC1=C(C(=O)OC(C)C)C(c2ccsc2)NC(=S)N1 (racemic)
Ki (Adenosine receptor A2b): 315 nM

CC1=C(C(=O)OCc2ccccc2)C(c2ccco2)NC(=O)N1 (racemic)
inhibition [1]: 26% | inhibition [2]: 36% | Ki (Adenosine receptor A2b): 887 nM | inhibition [3]: 3%

CC1=C(C(=O)CC(C)C)C(c2ccoc2)NC(=O)N1 (racemic)
inhibition [1]: 20% | inhibition [2]: 23% | Ki (Adenosine receptor A2b): 1010 nM | inhibition [3]: 18%

CCCOC(=O)C1=C(C)NC(=O)NC1c1cccs1 (racemic)
inhibition [1]: 30% | inhibition [2]: 43% | Ki (Adenosine receptor A2b): 1520 nM | inhibition [3]: 32%

CCC(C)OC(=O)C1=C(C)NC(=O)NC1c1ccco1 (racemic)
inhibition [1]: 1% | inhibition [2]: 6% | Ki (Adenosine receptor A2b): 84.3 nM | inhibition [3]: 3%

CC1=C(C(=O)OC2CCCC2)C(c2ccco2)NC(=O)N1 (racemic)
inhibition [1]: 23% | inhibition [2]: 1% | Ki (Adenosine receptor A2b): 577 nM | inhibition [3]: 14%

CC1=C(C(=O)OC(C)(C)C)C(c2ccoc2)NC(=S)N1 (racemic)
inhibition [1]: 15% | inhibition [2]: 18% | Ki (Adenosine receptor A2b): 1890 nM | inhibition [3]: 19%

CCC(C)OC(=O)C1=C(C)NC(=O)NC1c1ccoc1 (racemic)
inhibition [1]: 1% | inhibition [2]: 13% | Ki (Adenosine receptor A2b): 201 nM | inhibition [3]: 11%

CC1=C(C(=O)C2CC2)C(c2ccco2)NC(=O)N1 (racemic)
inhibition [1]: 2% | inhibition [2]: 2% | Ki (Adenosine receptor A2b): 1060 nM | inhibition [3]: 7%

CC1=C(c2ncc(C)o2)C(c2ccoc2)NC(=O)N1 (racemic)
inhibition [1]: 14% | inhibition [2]: 21% | Ki (Adenosine receptor A2b): 801 nM | inhibition [3]: 1%

CC1=C(C(=O)OCC(C)C)C(c2ccco2)NC(=O)N1 (racemic)
inhibition [1]: 36% | inhibition [2]: 27% | Ki (Adenosine receptor A2b): 199 nM | inhibition [3]: 13%

CC1=C(C(=O)OC2CCC2)C(c2ccoc2)NC(=O)N1 (racemic)
inhibition [1]: 32% | inhibition [2]: 20% | Ki (Adenosine receptor A2b): 307 nM | inhibition [3]: 1%

CC1=C(c2ncc(C)o2)C(c2ccco2)NC(=O)N1 (racemic)
inhibition [1]: 23% | inhibition [2]: 27% | Ki (Adenosine receptor A2b): 905 nM | inhibition [3]: 4%

CC1=C(C(=O)OCC2CC2)C(c2ccco2)NC(=O)N1 (racemic)
inhibition [1]: 36% | inhibition [2]: 29% | Ki (Adenosine receptor A2b): 138 nM | inhibition [3]: 1%

CC1=C(C(=O)OCc2ccccc2)C(c2ccoc2)NC(=O)N1 (racemic)
inhibition [1]: 24% | inhibition [2]: 41% | Ki (Adenosine receptor A2b): 6650 nM | inhibition [3]: 1%

CCCOC(=O)C1=C(C)NC(=O)NC1c1ccsc1 (racemic)
inhibition [1]: 48% | inhibition [2]: 44% | Ki (Adenosine receptor A2b): 201 nM | inhibition [3]: 6%

CCCOC(=O)C1=C(C)NC(=O)NC1c1ccoc1 (racemic)
inhibition [1]: 45% | inhibition [2]: 50% | Ki (Adenosine receptor A2b): 1190 nM | inhibition [3]: 11%

CC1=C(C(=O)CC(C)C)C(c2ccco2)NC(=O)N1 (racemic)
inhibition [1]: 6% | inhibition [2]: 16% | Ki (Adenosine receptor A2b): 240 nM | inhibition [3]: 31%

CC1=C(C(=O)OC2CCC2)C(c2ccco2)NC(=O)N1 (racemic)
inhibition [1]: 41% | inhibition [2]: 19% | Ki (Adenosine receptor A2b): 95.1 nM | inhibition [3]: 1%

CC1=C(C(=O)OCC2CCC2)C(c2ccoc2)NC(=O)N1 (racemic)
inhibition [1]: 25% | inhibition [2]: 46% | Ki (Adenosine receptor A2b): 739 nM | inhibition [3]: 2%

CC1=C(C(=O)OCC(C)C)C(c2cccs2)NC(=O)N1 (racemic)
inhibition [1]: 12% | inhibition [2]: 25% | Ki (Adenosine receptor A2b): 2130 nM | inhibition [3]: 11%

CC1=C(C(=O)SC(C)C)C(c2ccoc2)NC(=O)N1 (racemic)
inhibition [1]: 2% | inhibition [2]: 9% | Ki (Adenosine receptor A2b): 637 nM | inhibition [3]: 3%

CCCC(=O)C1=C(C)NC(=O)NC1c1ccco1 (racemic)
inhibition [1]: 6% | inhibition [2]: 1% | Ki (Adenosine receptor A2b): 807 nM | inhibition [3]: 1%

CC1=C(C(=O)OC2CCCC2)C(c2ccoc2)NC(=O)N1 (racemic)
inhibition [1]: 1% | inhibition [2]: 6% | Ki (Adenosine receptor A2b): 1010 nM | inhibition [3]: 1%

CC1=C(C(=O)OCC2CC2)C(c2ccoc2)NC(=O)N1 (racemic)
inhibition [1]: 43% | inhibition [2]: 29% | Ki (Adenosine receptor A2b): 426 nM | inhibition [3]: 3%

CC1=C(C(=O)OCC2CCC2)C(c2ccco2)NC(=O)N1 (racemic)
inhibition [1]: 22% | inhibition [2]: 42% | Ki (Adenosine receptor A2b): 561 nM | inhibition [3]: 1%

CC1=C(C(=O)CC(C)C)C(c2ccsc2)NC(=O)N1 (racemic)
inhibition [1]: 19% | inhibition [2]: 37% | Ki (Adenosine receptor A2b): 1000 nM | inhibition [3]: 14%

CC1=C(c2ncc(C)o2)C(c2ccsc2)NC(=O)N1 (racemic)
inhibition [1]: 20% | inhibition [2]: 34% | Ki (Adenosine receptor A2b): 1130 nM | inhibition [3]: 2%

CC1=C(C(=O)OC(C)(C)C)C(c2ccoc2)NC(=O)N1 (racemic)
inhibition [1]: 9% | inhibition [2]: 11% | Ki (Adenosine receptor A2b): 4440 nM | inhibition [3]: 2%

CC1=C(C(=O)OC2CCCC2)C(c2cccs2)NC(=O)N1 (racemic)
inhibition [1]: 20% | inhibition [2]: 9% | inhibition [3]: 1% | inhibition [4]: 1%

CC1=C(C(=O)OC2CCCCC2)C(c2ccco2)NC(=O)N1 (racemic)
inhibition [1]: 5% | inhibition [2]: 1% | inhibition [3]: 4% | inhibition [4]: 1%

CC1=C(C(=O)OC2CCCCC2)C(c2cccs2)NC(=O)N1 (racemic)
inhibition [1]: 14% | inhibition [2]: 7% | inhibition [3]: 1% | inhibition [4]: 3%

CC1=C(C(=O)OC2CCCCC2)C(c2ccoc2)NC(=O)N1 (racemic)
inhibition [1]: 3% | inhibition [2]: 15% | inhibition [3]: 1% | inhibition [4]: 4%

CC1=C(C(=O)OC2CCCCC2)C(c2ccsc2)NC(=O)N1 (racemic)
inhibition [1]: 2% | inhibition [2]: 8% | inhibition [3]: 1% | inhibition [4]: 4%

CCC(C)OC(=O)C1=C(C)NC(=O)NC1c1cccs1 (racemic)
inhibition [1]: 2% | inhibition [2]: 5% | inhibition [3]: 7% | inhibition [4]: 7%

CCC(C)OC(=O)C1=C(C)NC(=O)NC1c1ccsc1 (racemic)
inhibition [1]: 1% | inhibition [2]: 5% | inhibition [3]: 7% | inhibition [4]: 39%

CCC(CC)OC(=O)C1=C(C)NC(=O)NC1c1cccs1 (racemic)
inhibition [1]: 4% | inhibition [2]: 13% | inhibition [3]: 1% | inhibition [4]: 6%

CCC(CC)OC(=O)C1=C(C)NC(=O)NC1c1ccoc1 (racemic)
inhibition [1]: 2% | inhibition [2]: 17% | inhibition [3]: 5% | inhibition [4]: 28%

CCC(CC)OC(=O)C1=C(C)NC(=O)NC1c1ccsc1 (racemic)
inhibition [1]: 1% | inhibition [2]: 22% | inhibition [3]: 6% | inhibition [4]: 26%

From ChEMBL document CHEMBL4765483 (J Med Chem, 2021)
